What was measured:
Rattus norvegicus [1] = species: Rattus norvegicus; test: In vitro inhibition of Thromboxane B2 (TXB2) production in glycogen-induced peritoneal cells of rat; assay type: functional, cell-based
Summary of the method: (§1)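 Glycogen-elicited rat peritoneal leukocytes in Ca²⁺/Mg²⁺-free HBSS (5 × 10⁶ cells/mL; 5 × 10⁵ cells per aliquot). Cells were preincubated 5 min at 37 °C with compound or vehicle (0.1% DMSO/0.1% BSA), then stimulated with A23187 (4 µM, 10 min, 37 °C). The reaction was stopped with BW755C (100 µM). Supernatant LTB₄, TXB₂ and PGE₂ were measured by RIA. Points were run in duplicate; IC₅₀ by probit.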

Rattus norvegicus [2] = species: Rattus norvegicus; test: Compound was evaluated in Vitro in glycogen induced peritoneal cells of rats(GPEC) for the inhibition of Prostaglandin E2 (PGE2) production at 0.1-10 uM; assay type: functional, cell-based; summary of the method: as §1
Rattus norvegicus [3] = species: Rattus norvegicus; test: In vitro inhibition of Leukotriene B4 (LTB4) production in glycogen-induced peritoneal cells of rat; assay type: functional, cell-based; summary of the method: as §1
Rattus norvegicus [4] = species: Rattus norvegicus; test: Compound was evaluated in Vitro in glycogen induced peritoneal cells of rats(GPEC) for the inhibition of Prostaglandin E2 (PGE2) production at 0.1-1 uM; assay type: functional, cell-based; summary of the method: as §1
Homo sapiens [5] = species: Homo sapiens; test: Inhibitory activity of the compound against leukotriene (LT) B4 production in human neutrophils; assay type: functional
Summary of the method: (§2)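 Human blood neutrophils were isolated by dextran sedimentation and Percoll gradient and held in Ca²⁺/Mg²⁺-free HBSS (1 × 10⁶ cells/mL). Cells were preincubated 5 min at 37 °C with compound or vehicle (0.1% DMSO/0.1% BSA), then stimulated with A23187 (4 µM, 10 min). Supernatant LTB₄ was measured by RIA. Duplicate points; IC₅₀ by probit.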

Homo sapiens [6] = species: Homo sapiens; test: Inhibitory activity of the compound against Thromboxane TXB2 production in human blood platelets; assay type: functional
Summary of the method: (§3)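 Washed human platelets in Tris-HCl-saline, pH 7.4, with 10 µM indomethacin (3 × 10⁸ cells/mL). Platelets were preincubated 5 min at 25 °C with compound or vehicle, then given PGH₂ (1 µg/mL, 3 min, 25 °C). The reaction was stopped with citrate/ethanol. Supernatant TXB₂ was measured by RIA. Duplicate points; IC₅₀ by probit.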

Homo sapiens [7] = species: Homo sapiens; test: Inhibitory activity of the compound against Thromboxane TXB2 production in human whole blood; assay type: functional
Summary of the method: (§4)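 Fresh heparinized (10 U/mL) human volunteer blood, 0.4 mL aliquots. Blood was preincubated 5 min at 37 °C with compound or vehicle (0.1% DMSO/0.1% BSA), then challenged with A23187 (40 µM, 20 min, 37 °C). Plasma LTB₄ and TXB₂ were measured by RIA. Duplicate points; IC₅₀ by probit.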

Homo sapiens [8] = species: Homo sapiens; test: Inhibitory activity of the compound against leukotriene (LT) B4 production in human whole blood; assay type: functional; summary of the method: as §4
Rattus norvegicus [9] = species: Rattus norvegicus; test: Compound was evaluated in Vitro in glycogen induced peritoneal cells of rats(GPEC) for the inhibition of Prostaglandin E2 (PGE2) production at 0.1-100 uM; assay type: functional, cell-based; summary of the method: as §1
Homo sapiens [10] = species: Homo sapiens; test: In vitro inhibition of LTB4 production in human neutrophils; assay type: functional; summary of the method: as §2
[11] = in vitro activities of TXB2 in human platelets; assay type: functional; summary of the method: as §3
[12] = in vitro activities of TXB2 in human whole blood; assay type: functional, tissue-based; summary of the method: as §4
Rattus norvegicus [13] = species: Rattus norvegicus; test: Compound was evaluated in Vitro in glycogen induced peritoneal cells of rats(GPEC) for the inhibition of Leukotriene B4 (LTB4) production; assay type: functional, cell-based; summary of the method: as §1
Homo sapiens [14] = species: Homo sapiens; test: In vitro inhibition of LTB4 production in human whole blood; assay type: functional; summary of the method: as §4

IC50 (Rattus norvegicus [1]) [nM] | IC50 (Rattus norvegicus [2]) [µM] | IC50 (Rattus norvegicus [3]) [nM] | Structure (SMILES) | further results
< 100 | > 100 | 270 | CC1=C(/C=C(\CCCCCc2cccnc2)C(=O)O)C(=O)C(OCC2CCCCC2)=C(C)C1=O | 
160 |  | 3200 | CCCCCCCOC1=C(C)C(=O)C(/C=C(\CCCCCc2cccnc2)C(=O)O)=C(C)C1=O | IC50 (Rattus norvegicus [4]): > 100 µM
 |  |  | O=C(O)/C=C/c1ccc(Cn2ccnc2)cc1 [OZAGREL] | IC50 (Homo sapiens [5]): > 100 µM; IC50 (Homo sapiens [6]): 1900 nM; IC50 (Homo sapiens [7]): < 0.1 µM; IC50 (Homo sapiens [8]): > 100000 nM
890 |  | 1800 | CCCCOC1=C(C)C(=O)C(C)=C(/C=C(\CCCc2cccnc2)C(=O)O)C1=O | 
500 |  | 750 | COC1=C(/C=C(\CCCCCc2cccnc2)C(=O)O)C(=O)C(C)=CC1=O | 
420 |  | 220 | COC1=C(/C=C(\CCCCCCc2cccnc2)C(=O)O)C(=O)C(C)=C(C)C1=O | 
< 100 |  | 270 | CCCCCCCOC1=C(C)C(=O)C(C)=C(/C=C(\CCCCCc2cccnc2)C(=O)O)C1=O | 
140 | > 100 | 2100 | COc1c(O)c(C)c(C)c(O)c1/C=C(\CCCCCc1cccnc1)C(=O)O | 
120 |  | 840 | CCOC1=C(C)C(=O)C(C)=C(/C=C(\CCCCCc2cccnc2)C(=O)O)C1=O | IC50 (Rattus norvegicus [9]): 100 µM
< 100 |  | 180 | COC1=C(C)C(=O)C(C)=C(/C=C(\CCCCCCc2cccnc2)C(=O)O)C1=O | IC50 (Rattus norvegicus [4]): 100 µM
 |  |  | CC(c1cc2ccccc2s1)N(O)C(N)=O (centres undefined) [ZILEUTON] | IC50 (Homo sapiens [7]): > 100 µM; IC50 (Homo sapiens [8]): 1300 nM
110 |  | 170 | COC1=C(/C=C(\CCCCCc2cccnc2)C(=O)O)C(=O)C(C)=C(C)C1=O | 
480 | 100 | 3200 | COC1=C(C)C(=O)C(/C=C(\CCCc2cccnc2)C(=O)O)=C(C)C1=O | 
180 |  | 540 | COC1=C(C)C(=O)C(C)=C(/C=C(\CCCCCc2cccnc2)C(=O)O)C1=O | IC50 (Rattus norvegicus [9]): > 100 µM
320 |  | 4400 | CCOC1=C(C)C(=O)C(/C=C(\CCCCCc2cccnc2)C(=O)O)=C(C)C1=O | IC50 (Rattus norvegicus [4]): 100 µM
400 |  | 4900 | COc1c(C)c(O)c(/C=C(\CCCCCc2cccnc2)C(=O)O)c(C)c1O | IC50 (Homo sapiens [10]): 1900 nM; IC50 [11]: 1900 nM; IC50 [12]: 3 µM; IC50 (Rattus norvegicus [13]): 4.9 mM; IC50 (Homo sapiens [14]): > 100 µM
70 |  | 820 | COC1=C(C)C(=O)C(/C=C(\CCCCCc2cccnc2)C(=O)O)=C(C)C1=O | IC50 (Homo sapiens [10]): 900 nM; IC50 [11]: 390 nM; IC50 [12]: 3.2 µM; IC50 (Rattus norvegicus [13]): 0.82 mM; IC50 (Homo sapiens [14]): 5.8 µM
410 | > 100 | 11700 | COC1=C(OC)C(=O)C(/C=C(\CCCCCc2cccnc2)C(=O)O)=C(C)C1=O | 
90 | > 100 | 1400 | COC1=C(C)C(=O)C(/C=C(\CCCCc2cccnc2)C(=O)O)=C(C)C1=O | 
1500 | > 100 | > 3000 | COc1c(C)c(O)c(C)c(/C=C(\CCCCCc2cccnc2)C(=O)O)c1O | 
120 | 100 | 590 | COC1=C(C)C(=O)C(/C=C(\CCCCCCc2cccnc2)C(=O)O)=C(C)C1=O | 
< 100 |  | 1000 | CCCCOC1=C(C)C(=O)C(C)=C(/C=C(\CCCCCc2cccnc2)C(=O)O)C1=O | IC50 (Rattus norvegicus [4]): 100 µM

Reference: ChEMBL document CHEMBL1129263, “Structure-activity relationships of (E)-3-(1,4-benzoquinonyl)-2-[(3-pyridyl)-alkyl]-2-propenoic acid derivatives that inhibit both 5-lipoxygenase and thromboxane A2 synthetase” (J Med Chem, 1996)
